Measurements published in ChEMBL document CHEMBL2331538, “Identification of inhibitors against interaction between pro-inflammatory sPLA2-IIA protein and integrin αvβ3” (Bioorg Med Chem Lett, 2013).
pIC50: −log10 of the molar value. Active and inactive are the calls of the source. The rule behind the calls is not given here.

What was measured:
[1] = biological target: T1, Phospholipase A2, membrane associated (Homo sapiens) (UniProt P14555); assay: Inhibition of sPLA2-IIA (unknown origin)-integrin alphaVbeta3 interaction in human K562 cells pretreated for 30 mins to immobilized sPLA2 before adding cells by phosphatase assay relative to BSA; format: cell-based
T1 sequence (whole entry): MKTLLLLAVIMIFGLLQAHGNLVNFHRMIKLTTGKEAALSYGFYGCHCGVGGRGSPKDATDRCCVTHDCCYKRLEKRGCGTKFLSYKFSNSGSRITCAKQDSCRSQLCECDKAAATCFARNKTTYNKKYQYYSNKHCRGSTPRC
Outline: (§1)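 Wells coated with sPLA2-IIA and blocked with BSA were preincubated with compound (10 to 500 μM) for 30 min. Integrin αvβ3-transfected K562 erythroleukemia cells were then added for 1 h at 37 °C, and bound cells were quantified by phosphatase assay. IC50 and maximum inhibition were derived from dose-response experiments.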

[2] = biological target: T1, Phospholipase A2, membrane associated (Homo sapiens); assay: Inhibition of sPLA2-IIA (unknown origin)-integrin alphaVbeta3 interaction in human K562 cells pretreated at 200 uM for 30 mins to immobilized sPLA2 before adding cells by phosphatase assay; format: cell-based
Outline: (§2)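 Specificity adhesion assay using αvβ3-transfected K562 cells. Wells were coated with either ADAM15 or sPLA2-IIA and blocked with BSA. Compound was used at 200 μM. Adherent cells were quantified by phosphatase assay. Means ± S.E., n=3.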

[3] = biological target: T2, Disintegrin and metalloproteinase domain-containing protein 15 (Homo sapiens) (UniProt Q13444); assay: Inhibition of ADAM15 (unknown origin)-integrin alphaVbeta3 interaction in human K562 cells pretreated at 200 uM for 30 mins to immobilized sPLA2 before adding cells by phosphatase assay; format: cell-based; outline: as §2
T2 sequence (whole entry): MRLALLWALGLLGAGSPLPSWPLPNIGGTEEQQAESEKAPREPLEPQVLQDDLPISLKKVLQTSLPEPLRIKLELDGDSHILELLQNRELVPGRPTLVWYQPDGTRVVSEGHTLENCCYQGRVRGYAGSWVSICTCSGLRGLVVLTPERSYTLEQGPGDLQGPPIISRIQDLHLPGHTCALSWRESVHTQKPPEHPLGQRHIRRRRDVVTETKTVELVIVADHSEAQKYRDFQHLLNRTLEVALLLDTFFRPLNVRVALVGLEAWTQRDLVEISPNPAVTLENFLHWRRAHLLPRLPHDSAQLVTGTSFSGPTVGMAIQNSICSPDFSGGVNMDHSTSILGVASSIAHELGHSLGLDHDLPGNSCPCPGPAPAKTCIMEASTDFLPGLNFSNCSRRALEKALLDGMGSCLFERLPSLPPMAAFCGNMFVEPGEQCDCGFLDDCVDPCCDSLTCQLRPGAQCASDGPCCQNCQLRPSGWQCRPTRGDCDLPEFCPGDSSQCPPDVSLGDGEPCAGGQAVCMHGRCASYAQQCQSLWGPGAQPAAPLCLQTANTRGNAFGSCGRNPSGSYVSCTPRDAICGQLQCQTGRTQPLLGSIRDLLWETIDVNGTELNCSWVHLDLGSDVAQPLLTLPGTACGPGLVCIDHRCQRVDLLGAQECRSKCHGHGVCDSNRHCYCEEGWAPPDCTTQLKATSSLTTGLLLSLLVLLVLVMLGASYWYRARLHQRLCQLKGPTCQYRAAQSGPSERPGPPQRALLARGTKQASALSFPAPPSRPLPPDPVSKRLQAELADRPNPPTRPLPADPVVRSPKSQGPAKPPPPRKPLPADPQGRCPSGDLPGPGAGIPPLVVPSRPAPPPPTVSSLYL

U-937 [4] = assay: Inhibition of sPLA2-IIA (unknown origin)-induced migration of human U937 cells after 20 hrs by chemotaxis assay
[5] = biological target: T3, Phospholipase A2, membrane associated (Homo sapiens, UniProt P14555); assay: Inhibition of sPLA2-IIA (unknown origin)-integrin alphaVbeta3 interaction in human K562 cells pretreated for 30 mins to immobilized sPLA2 before adding cells by phosphatase assay; format: cell-based; outline: as §1
T3 sequence (P14555 whole entry): T1 sequence (whole entry)

U-937 [6] = assay: Inhibition of sPLA2-IIA R47E/R100E mutant (unknown origin)-induced migration of human U937 cells after 20 hrs by chemotaxis assay; format: cell-based
[7] = biological target: T1, Phospholipase A2, membrane associated (Homo sapiens); assay: Inhibition of sPLA2-IIA (unknown origin)-induced migration of human U937 cells after 20 hrs by chemotaxis assay; format: cell-based; settings: U-937
Outline: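 Modified Boyden chamber (Transwell) chemotaxis assay. The lower chamber held sPLA2-IIA (40 ng/ml) with compound (4 to 16 μM), and U937 monocytic cells were placed in the upper chamber for 20 h at 37 °C. Migrated cells were counted. Means ± SE, n=4.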

Row | Compound | Imax [1] | other results
1 | Cc1nc(NC(=O)c2ccccc2)sc1-c1cc(C(=O)O)[nH]n1 | inactive | 
2 | Cc1nc(NC(=O)c2ccccc2)sc1-c1cc(C(=O)NCC(=O)N[C@H](CCCNC(=N)N)C(=O)O)[nH]n1 | 77% | 
3 | Cc1nc(NC(=O)c2ccccc2)sc1-c1cc(C(=O)N[C@@H](C)C(=O)N[C@@H](Cc2c[nH]c3ccccc23)C(=O)N[C@H](CC(=O)O)C(=O)O)[nH]n1 | inactive | 
4 | Cc1nc(NC(=O)c2ccccc2)sc1-c1cc(C(=O)NCC(=O)N[C@H](CCCNC(=N)N)C(=O)NCC(=O)O)[nH]n1 | 81% | 
5 | Cc1nc(NC(=O)c2ccccc2)sc1-c1cc(C(=O)NCC(=O)N[C@H](CCCN=C(N)N)C(=O)NCC(=O)O)[nH]n1 |  | pIC50 [5]: 3.66
6 | Cc1nc(NC(=O)c2ccccc2)sc1-c1cc(C(=O)NCC(=O)N[C@H](CCCN=C(N)N)C(=O)NCC(=O)N[C@H](CC(=O)O)C(=O)O)[nH]n1 |  | pIC50 [5]: 3.81
7 | Cc1nc(NC(=O)c2ccccc2)sc1-c1cc(C(=O)N[C@@H](C)C(=O)O)[nH]n1 | inactive | 
8 | Cc1nc(NC(=O)c2ccccc2)sc1-c1cc(C(=O)NCC(=O)N[C@H](CCCN=C(N)N)C(=O)O)[nH]n1 |  | pIC50 [5]: 3.58
9 | Cc1nc(NC(=O)c2ccccc2)sc1-c1cc(C(=O)NCC(=O)O)[nH]n1 | 98% | 
10 | Cc1nc(NC(=O)c2ccccc2)sc1-c1cc(C(=O)N[C@@H](C)C(=O)N[C@@H](Cc2c[nH]c3ccccc23)C(=O)O)[nH]n1 | inactive | 
11 | Cc1nc(NC(=O)c2ccccc2)sc1-c1cc(C(=O)NCC(=O)N[C@H](CCCN=C(N)N)C(=O)NCC(=O)N[C@H](CC(=O)O)C(=O)N[C@H](CC(=O)O)C(=O)N[C@H](CC(=O)O)C(=O)O)[nH]n1 |  | pIC50 [5]: 4.15

More lines, main results first:

Row | Imax [1] | Compound | other results
12 | 93% | Cc1nc(NC(=O)c2ccccc2)sc1-c1cc(C(=O)NCC(=O)N[C@H](CCCNC(=N)N)C(=O)NCC(=O)N[C@H](CC(=O)O)C(=O)N[C@H](CC(=O)O)C(=O)N[C@H](CC(=O)O)C(=O)O)[nH]n1 | inhibition [2]: Active; inhibition [3]: inactive; inhibition (U-937 [4]): inactive
13 | < 30% | C[C@H](NC(=O)[C@H](CCCCN)NC(=O)[C@H](Cc1ccc(O)cc1)NC(=O)[C@H](Cc1cnc[nH]1)NC(=O)c1cnccn1)C(=O)N[C@H](CC(N)=O)C(=O)N[C@H](C(=O)O)[C@@H](C)O | 
14 | inactive | CC[C@H](C)[C@H](NC(=O)[C@@H](CC(=O)O)NC(=O)[C@H](Cc1c[nH]c2ccccc12)NC(=O)[C@H](C)N)C(=O)O | 
15 | < 30% | N=C(N)NCCC[C@@H](NC(=O)c1csc(-c2ccccn2)n1)C(=O)N[C@@H](Cc1c[nH]c2ccccc12)C(=O)N[C@@H](CCC(=O)O)C(=O)N[C@H](Cc1ccccc1)C(=O)O | 
16 | 85% | CC[C@H](C)[C@H](NC(=O)[C@@H](CC(=O)O)NC(=O)[C@H](Cc1c[nH]c2ccccc12)NC(=O)[C@H](C)NC(=O)c1cc(-c2sc(NC(=O)c3ccccc3)nc2C)n[nH]1)C(=O)O | inhibition [2]: Active; inhibition [3]: inactive; pIC50 [5]: 4.70; inhibition (U-937 [6]): inactive; inhibition [7]: Dose-dependent effect
17 | < 30% | CC(C)[C@H](NC(=O)[C@@H]1CCCN1C(=O)[C@@H](CC(N)=O)NC(=O)[C@@H](CCCNC(=N)N)NC(=O)[C@H](CCCCN)NC(=O)[C@H](Cc1c[nH]c2ccccc12)NC(=O)c1csc(-c2ccccn2)n1)C(=O)O | 
18 | inactive | Cc1nc(NC(=O)c2ccccc2)sc1-c1cc(C(=O)NCC(=O)N[C@H](CCCNC(=N)N)C(=O)NCC(=O)N[C@H](CC(=O)O)C(=O)N[C@H](CC(=O)O)C(=O)O)[nH]n1 | 
19 | 71% | C[C@H](NC(=O)[C@@H](CCCNC(=N)N)NC(=O)[C@@H](CC(N)=O)NC(=O)[C@@H](CCCNC(=N)N)NC(=O)[C@@H](Cc1ccccc1)NC(=O)c1ccc2nn3c(c2c1)OCc1cc(Cl)ccc1-3)C(=O)N[C@@H](Cc1ccc(O)cc1)C(=O)O | pIC50 [5]: 4.07
20 | inactive | N=C(N)NCCC[C@@H](NC(=O)CN)C(=O)NCC(=O)N[C@H](CC(=O)O)C(=O)N[C@H](CC(=O)O)C(=O)N[C@H](CC(=O)O)C(=O)O | 
21 | < 30% | CC(C)[C@H](NC(=O)CC1NC(=O)NC1=O)C(=O)N[C@H](CC(N)=O)C(=O)N[C@@H](Cc1c[nH]c2ccccc12)C(=O)N1CCC[C@H]1C(=O)N[C@@H](CCC(N)=O)C(=O)N[C@@H](CCC(N)=O)C(=O)O (stereo partly specified) | 
22 | 87% | Cc1nc(NC(=O)c2ccccc2)sc1-c1cc(C(=O)NCC(=O)N[C@H](CCCNC(=N)N)C(=O)NCC(=O)N[C@H](CC(=O)O)C(=O)O)[nH]n1 | 
